Legend:
GFP-Wingless = test: In vivo trapping of GFP-Wingless at the surface of wing imaginal disc cells; parameters: species or system Drosophila; details: overexpressed with ptc-Gal4 in wing imaginal discs
Summary of the method: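 GFP-Wingless knock-in wing discs with V5-tagged human GPC4, GPC6, GPC3 or GPC5 driven by ptc-Gal4, crossed at 25°C. Surface capture of GFP-Wingless imaged by confocal microscopy after immunostaining with Alexa-conjugated secondaries and DAPI mounting. Three independent repeats.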

senseless = test: Effect of overexpression on high target gene senseless in wing discs; type: in vivo, Drosophila; details: driven with ptc-Gal4 in wing discs
Summary of the method: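 Wing discs from crosses at 25°C, with V5-tagged human glypican UAS-attB transgenes driven by ptc-Gal4 (senseless) or en-Gal4 (Distal-less). Discs immunostained with Alexa-conjugated secondaries, DAPI-mounted and imaged by confocal microscopy. Distal-less signal quantified in boxed regions and plotted separately for anterior and posterior compartments. Three independent repeats.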

extracellular Wingless = test: In vivo trapping of endogenous extracellular Wingless in wing discs; parameters: species or system Drosophila; details: overexpressed with ptc-gal4 in wing discs; extracellular Wingless staining
Summary of the method: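 HA-tagged wild-type or point-mutant Dlp/Dally transgenes (attP2 landing site) driven by ptc-gal4, crossed at 25°C. Wing discs immunostained for extracellular Wingless using an extracellular staining protocol, DAPI-mounted and imaged on a confocal microscope. Three independent repeats.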

Molecule | trapping of endogenous Wingless (extracellular Wingless) | other results
GPC6: human glypican of Dlp family; secreted ΔGPI form (amino acids 1-529) in solubilisation assays (protein, left off: V5, internal (immediately after the signal peptide), state not stated) DVKARSCGEVRQAYGAKGFSLADIPYQEIAGEHLRICPQEYTCCTTEMEDKLSQQSKLEFENLVEETSHFVRTTFVSRHKKFDEFFRELLENAEKSLNDMFVRTYGMLYMQNSEVFQDLFTELKRYYTGGNVNLEEMLNDFWARLLERMFQLINPQYHFSEDYLECVSKYTDQLKPFGDVPRKLKIQVTRAFIAARTFVQGLTVGREVANRVSKVSPTPGCIRALMKMLYCPYCRGLPTVRPCNNYCLNVMKGCLANQADLDTEWNLFIDAMLLVAERLEGPFNIESVMDPIDVKISEAIMNMQENSMQVSAKVFQGCGQPKPAPALRSARSAPENFNTRFRPYNPEERPTTAAGTSLDRLVTDIKEKLKLSKKVWSALPYTICKDESVTAGTSNEEECWNGHSKARYLPEIMNDGLTNQINNPEVDVDITRPDTFIRQQIMALRVMTNKLKNAYNGNDVNFQDTSDESSGSGSGSGCMDDVCPTEFEFVTTEAPAVDPDRREVDS | – | trapping of GFP-Wingless at the cell surface (GFP-Wingless; listed as hGPC6): trapped Wingless; effect on high target gene senseless (senseless): inhibit the high target gene senseless
Dally[E149R, N150T, M151Q, T152F]: Dally mutant removing predicted glycosylation site and restoring hydrophobic F (protein, left off: HA, end not stated, kept) KHLDLDGIHHHQHHLHSATTHHRRRLQRDSRAKDAVGGSTHQCDAVKSYFESIDIKSSGTYSEKGAICGGNCCNNATELELRDKAAGMFEQLLHHHTSSLRGVLETNAKQFQSHVLELAQISRTQFHSLFSKVYTRMVPSSRMMIHQLYTEIMNHLIYTSNYTNSNGQLGRRGIGSVQSNLEEAVRHFFVQLFPVAYHQMVHLSKNNLGDLHEDYVNCLQHNFDEMHPFGDIPQQVQSNLGKSVHMSNVFMNALLQAAEVLSEADALYGEQLTDTCKLHLLKMHYCPNCNGHHSSSRSETKLCYGYCKNVMRGCSAEYAGLLDSPWSGVVDSLNNLVTTHILSDTGIINVIKHLQTYFSEAIMAAMHNGPELEKKVKKTCGTPSLTPYSSGEPDARPPPHKNNVKWATDPDPGMVLFLSTIDKSKEFYTTIVDNFCDEQQHSRDDHSCWSGDRFGDYTQLLINPGTDSQRYNPEVPFNAKAQTGKLNELVDKLFKIRKSIGAAAPSNSIQATHDIQNDMGEGSGGGEGQIGDDEEEYGGAHGSGDGSGDGPHTPIEESEGTTTNEVESRDSGKTSG | did not confer lipid-binding activity | –
Dlp[N367C, M175C]^ΔGPI: Dlp mutant with engineered disulphide bridge locking closed, apo conformation (protein, left off: V5, C-terminal, kept) PQVAALAAPNPAGGVAGSSIIDQFSPNCSAVTHIFQARGIDAIEIPQKPSNERVLRYCESPSVGTCCTYNMETRMAMQSRQQLEGHTKDQISRMSGILGSKATKFKDIFTALLKESRTQFNSCFIRTYGVIYERNSYVFSDLFKELETYFANGRVDLLEVMDKFFNTLYQKMFTVLNTQYTFDENYMRCVSEHMKELKPFGDVPDKLSVQIKRSFVATRTYGQALTTASEVAKKVLNVRLNADCTGALTKMQHCGACKGYTEKPCTNYCVNVIKGCLHYQHEFDSEWENFAMAMDKVAERLLGSFNIVMVVEPLCIKISEAIMNFQDSGQDITNRVFQGCGRPKLKKMKRSISPKLQGVQILNARSPVEADTLDIDETLDEAIVLRERRAAEPGSQETSAQQSQEQGVGKSGNGGGGGGGNNRRQQQRRKQQQQRRKQQNNRDDNDDDDNESGGGREPILDRIVRDIRQRVKDYKKFWSNLPHSVCSNEDIASSSDVDGMCWNGHTIDRYMHSITTEHGSNPEFTGNPASTKQTAQMASQLSHLKNAIVHLRNAYNGQDVEWSEQEELPYAGSGAGSGSGSEDDEDDDEGSGLGPFEPSHKPDVERPSVDADNDDDEDAGGRGHMPTHTSRPTSGVDDKNPLIHTTHFDQDHNDLDEDHRQLDEDEDTDAG | no in vivo trapping activity | –
Dlp[S168M]^ΔGPI: Dlp mutant with bulky residue at cavity entrance; HA form used in discs (protein, left off: V5, C-terminal, kept) PQVAALAAPNPAGGVAGSSIIDQFSPNCSAVTHIFQARGIDAIEIPQKPSNERVLRYCESPSVGTCCTYNMETRMAMQSRQQLEGHTKDQISRMSGILGSKATKFKDIFTALLKEMRTQFNSMFIRTYGVIYERNSYVFSDLFKELETYFANGRVDLLEVMDKFFNTLYQKMFTVLNTQYTFDENYMRCVSEHMKELKPFGDVPDKLSVQIKRSFVATRTYGQALTTASEVAKKVLNVRLNADCTGALTKMQHCGACKGYTEKPCTNYCVNVIKGCLHYQHEFDSEWENFAMAMDKVAERLLGSFNIVMVVEPLNIKISEAIMNFQDSGQDITNRVFQGCGRPKLKKMKRSISPKLQGVQILNARSPVEADTLDIDETLDEAIVLRERRAAEPGSQETSAQQSQEQGVGKSGNGGGGGGGNNRRQQQRRKQQQQRRKQQNNRDDNDDDDNESGGGREPILDRIVRDIRQRVKDYKKFWSNLPHSVCSNEDIASSSDVDGMCWNGHTIDRYMHSITTEHGSNPEFTGNPASTKQTAQMASQLSHLKNAIVHLRNAYNGQDVEWSEQEELPYAGSGAGSGSGSEDDEDDDEGSGLGPFEPSHKPDVERPSVDADNDDDEDAGGRGHMPTHTSRPTSGVDDKNPLIHTTHFDQDHNDLDEDHRQLDEDEDTDAG | retained some activity | –
Dlp[F172T, F195Y]: Dlp mutant replacing hydrophobic residues with polar ones (protein, left off: HA, end not stated, kept) MLHQQQQQQHLHCRRKATATTTARLVIFSSPLLLLLLTTHLPPTLQADNGPAPQVAALAAPNPAGGVAGSSIIDQFSPNCSAVTHIFQARGIDAIEIPQKPSNERVLRYCESPSVGTCCTYNMETRMAMQSRQQLEGHTKDQISRMSGILGSKATKFKDIFTALLKESRTQTNSMFIRTYGVIYERNSYVFSDLYKELETYFANGRVDLLEVMDKFFNTLYQKMFTVLNTQYTFDENYMRCVSEHMKELKPFGDVPDKLSVQIKRSFVATRTYGQALTTASEVAKKVLNVRLNADCTGALTKMQHCGACKGYTEKPCTNYCVNVIKGCLHYQHEFDSEWENFAMAMDKVAERLLGSFNIVMVVEPLNIKISEAIMNFQDSGQDITNRVFQGCGRPKLKKMKRSISPKLQGVQILNARSPVEADTLDIDETLDEAIVLRERRAAEPGSQETSAQQSQEQGVGKSGNGGGGGGGNNRRQQQRRKQQQQRRKQQNNRDDNDDDDNESGGGREPILDRIVRDIRQRVKDYKKFWSNLPHSVCSNEDIASSSDVDGMCWNGHTIDRYMHSITTEHGSNPEFTGNPASTKQTAQMASQLSHLKNAIVHLRNAYNGQDVEWSEQEELPYAGSGAGSGSGSEDDEDDDEGSGLGPFEPSHKPDVERPSVDADNDDDEDAGGRGHMPTHTSRPTSGVDDKNPLIHTTHFDQDHNDLDEDHRQLDEDEDTDAGHDGANDNRSSDAPEKMTLRRALVVYLLPLYMAWFGGVCADLL | reduced trapping, though not completely | –
Dlp[R169E, T170N, Q171M, F172T]: Dlp mutant introducing the putative glycosylation site of Dally (protein, left off: HA, end not stated, kept) MLHQQQQQQHLHCRRKATATTTARLVIFSSPLLLLLLTTHLPPTLQADNGPAPQVAALAAPNPAGGVAGSSIIDQFSPNCSAVTHIFQARGIDAIEIPQKPSNERVLRYCESPSVGTCCTYNMETRMAMQSRQQLEGHTKDQISRMSGILGSKATKFKDIFTALLKESENMTNSMFIRTYGVIYERNSYVFSDLFKELETYFANGRVDLLEVMDKFFNTLYQKMFTVLNTQYTFDENYMRCVSEHMKELKPFGDVPDKLSVQIKRSFVATRTYGQALTTASEVAKKVLNVRLNADCTGALTKMQHCGACKGYTEKPCTNYCVNVIKGCLHYQHEFDSEWENFAMAMDKVAERLLGSFNIVMVVEPLNIKISEAIMNFQDSGQDITNRVFQGCGRPKLKKMKRSISPKLQGVQILNARSPVEADTLDIDETLDEAIVLRERRAAEPGSQETSAQQSQEQGVGKSGNGGGGGGGNNRRQQQRRKQQQQRRKQQNNRDDNDDDDNESGGGREPILDRIVRDIRQRVKDYKKFWSNLPHSVCSNEDIASSSDVDGMCWNGHTIDRYMHSITTEHGSNPEFTGNPASTKQTAQMASQLSHLKNAIVHLRNAYNGQDVEWSEQEELPYAGSGAGSGSGSEDDEDDDEGSGLGPFEPSHKPDVERPSVDADNDDDEDAGGRGHMPTHTSRPTSGVDDKNPLIHTTHFDQDHNDLDEDHRQLDEDEDTDAGHDGANDNRSSDAPEKMTLRRALVVYLLPLYMAWFGGVCADLL | reduced trapping, though not completely | –
GPC4: human glypican of Dlp family; secreted ΔGPI form (amino acids 1-487) in solubilisation assays (protein, left off: V5, internal (immediately after the signal peptide), state not stated) ALLAAELKSKSCSEVRRLYVSKGFNKNDAPLHEINGDHLKICPQGSTCCSQEMEEKYSLQSKDDFKSVVSEQCNHLQAVFASRYKKFDEFFKELLENAEKSLNDMFVKTYGHLYMQNSELFKDLFVELKRYYVVGNVNLEEMLNDFWARLLERMFRLVNSQYHFTDEYLECVSKYTEQLKPFGDVPRKLKLQVTRAFVAARTFAQGLAVAGDVVSKVSVVNPTAQCTHALLKMIYCSHCRGLVTVKPCYNYCSNIMRGCLANQGDLDFEWNNFIDAMLMVAERLEGPFNIESVMDPIDVKISDAIMNMQDNSVQVSQKVFQGCGPPKPLPAGRISRSISESAFSARFRPHHPEERPTTAAGTSLDRLVTDVKEKLKQAKKFWSSLPSNVCNDERMAAGNGNEDDCWNGKGKSRYLFAVTGNGLANQGNNPEVQVDTSKPDILILRQIMALRVMTSKMKNAYNGNDVDFFDISDESSGEGSGSGCEYQQCPSEFDYNATDHAGKSANEKADS | – | trapping of GFP-Wingless at the cell surface (GFP-Wingless; listed as hGPC4): trapped Wingless; effect on high target gene senseless (senseless): inhibit the high target gene senseless

Source: PMC7610841 (Nature, 2020)
